Consider 15 compounds from ChEMBL document CHEMBL1143979, “1-, 3- and 8-substituted-9-deazaxanthines as potent and selective antagonists at the human A2B adenosine receptor” (Bioorg Med Chem, 2008).

The species named for one test is Homo sapiens. As to the kind of experiment: Selectivity index, ratio for human adenosine A2A receptor to human adenosine A2B receptor.
The target of test [1] is T1, Adenosine receptor A2b (Homo sapiens) (UniProt P29275).
T1 sequence (whole entry): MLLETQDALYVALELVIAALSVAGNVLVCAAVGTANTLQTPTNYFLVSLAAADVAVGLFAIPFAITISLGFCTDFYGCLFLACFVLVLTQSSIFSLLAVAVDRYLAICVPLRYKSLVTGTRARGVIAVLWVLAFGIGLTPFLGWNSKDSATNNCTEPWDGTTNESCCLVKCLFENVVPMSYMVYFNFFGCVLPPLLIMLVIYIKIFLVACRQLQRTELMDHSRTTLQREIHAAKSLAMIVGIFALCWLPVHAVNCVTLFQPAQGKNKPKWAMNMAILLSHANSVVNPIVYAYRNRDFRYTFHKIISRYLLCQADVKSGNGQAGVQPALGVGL
As to the kind of experiment: Antagonist activity at human adenosine A2B receptor expressed in HEK293 cells by cAMP assay. The class given is functional, cell-based. In a few lines:
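cAMP assay in HEK-293 cells with endogenous human A2B receptor expression. NECA cumulative concentration–response curves were run in the absence and presence of antagonist, and the parallel rightward shift gives pA2.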

In another test the target is T2, Adenosine receptor A2b (Homo sapiens, UniProt P29275).
T2 sequence (P29275 whole entry): T1 sequence (whole entry)
As to the kind of experiment: Displacement of [3H]DPCPX from human adenosine A2B receptor expressed in HEK293 cells. Type of test: cell-based. To be noted: read-out: Log Ki (converted).

The target of test [2] is Adenosine receptor A2a (Rattus norvegicus, UniProt P30543). The test can be described thus: Antagonist activity at adenosine A2A receptor in Sprague-Dawley rat aorta smooth muscle. The class given is functional, tissue-based. Conditions: read-out: pA2 (converted). In a few lines: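 Isolated aorta from male Sprague–Dawley rats (200–250 g) for A2A receptors. Cumulative NECA agonist concentration–response curves were run without and with antagonist, and antagonist potency is given as pA2.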
Chain of Adenosine receptor A2a (Rattus norvegicus, UniProt P30543) (P30543 whole entry): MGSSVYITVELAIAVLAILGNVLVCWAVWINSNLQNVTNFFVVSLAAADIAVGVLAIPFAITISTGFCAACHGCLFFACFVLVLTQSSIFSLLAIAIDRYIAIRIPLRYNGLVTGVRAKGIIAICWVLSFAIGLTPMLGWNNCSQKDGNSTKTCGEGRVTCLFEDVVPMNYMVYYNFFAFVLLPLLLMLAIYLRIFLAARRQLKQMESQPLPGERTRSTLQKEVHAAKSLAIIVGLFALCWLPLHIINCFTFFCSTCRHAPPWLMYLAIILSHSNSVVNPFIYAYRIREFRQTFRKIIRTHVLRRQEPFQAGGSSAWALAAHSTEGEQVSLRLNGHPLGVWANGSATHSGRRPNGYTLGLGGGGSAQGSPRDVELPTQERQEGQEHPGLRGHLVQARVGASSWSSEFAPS

For test [3], the target named is T3, Adenosine receptor A2a (Homo sapiens, UniProt P29274). As to the kind of experiment: Displacement of [3H]ZM-241385 from human adenosine A2A receptor expressed in CHO cells. Type of test: cell-based. The procedure, abridged:
(§1)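 Competition binding at cloned human receptors: [3H]DPCPX for A1 and A2B, [3H]ZM241385 for A2A, [3H]NECA for A3. Screening compounds are reported as % radioligand displacement at one concentration. SEM below 10%.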

A short description of test [4]: Antagonist activity at adenosine A2B receptor in guinea pig thoracic aorta smooth muscle. The class given is functional, tissue-based, Cavia porcellus. The procedure, abridged:
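Isolated guinea pig thoracic aorta smooth muscle (A2B). Cumulative NECA concentration–response curves were run without and with antagonist. Antagonism is read as a parallel rightward shift with no loss of maximum, and reported as pA2.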

In test [5] the target is T3, Adenosine receptor A2a. As to the kind of experiment: Antagonist activity at human adenosine A2A receptor expressed in CHO cells by cAMP assay. The class given is functional, cell-based. In a few lines:
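cAMP assay in CHO cells transfected with human A2A receptor. Cumulative NECA concentration–response curves were run alone and with antagonist, and potency is expressed as pA2.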

The target of test [6] is T4, Adenosine receptor A3 (Homo sapiens) (UniProt P0DMS8).
T4 sequence (whole entry): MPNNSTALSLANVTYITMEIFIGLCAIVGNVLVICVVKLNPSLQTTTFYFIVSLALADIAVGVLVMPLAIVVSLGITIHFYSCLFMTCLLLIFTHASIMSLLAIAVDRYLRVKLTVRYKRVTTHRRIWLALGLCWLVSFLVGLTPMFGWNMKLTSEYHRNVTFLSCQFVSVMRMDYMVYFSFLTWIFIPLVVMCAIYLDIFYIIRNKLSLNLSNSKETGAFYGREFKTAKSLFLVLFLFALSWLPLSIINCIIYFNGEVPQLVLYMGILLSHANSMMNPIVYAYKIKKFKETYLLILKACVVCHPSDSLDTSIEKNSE
As to the kind of experiment: Displacement of [3H]NECA from human adenosine A3 receptor expressed in CHO cells at 1 uM. Type of test: cell-based. The procedure, abridged:
as §1

A further test has as its target T5, Adenosine receptor A1 (Homo sapiens, UniProt P30542).
T5 sequence (P30542 whole entry): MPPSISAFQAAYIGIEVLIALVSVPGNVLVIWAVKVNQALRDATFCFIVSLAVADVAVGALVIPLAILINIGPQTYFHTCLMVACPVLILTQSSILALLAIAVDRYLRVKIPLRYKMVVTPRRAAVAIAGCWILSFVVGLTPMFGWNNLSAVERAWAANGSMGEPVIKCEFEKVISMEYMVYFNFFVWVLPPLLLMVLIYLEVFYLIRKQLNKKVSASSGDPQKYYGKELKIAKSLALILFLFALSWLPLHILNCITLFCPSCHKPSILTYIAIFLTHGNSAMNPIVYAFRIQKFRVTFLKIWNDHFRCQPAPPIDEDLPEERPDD
The test can be described thus: Displacement of [3H]DPCPX from human adenosine A1 receptor expressed in CHO cells. Type of test: cell-based. The procedure, abridged:
as §1

T3 sequence (P29274 whole entry): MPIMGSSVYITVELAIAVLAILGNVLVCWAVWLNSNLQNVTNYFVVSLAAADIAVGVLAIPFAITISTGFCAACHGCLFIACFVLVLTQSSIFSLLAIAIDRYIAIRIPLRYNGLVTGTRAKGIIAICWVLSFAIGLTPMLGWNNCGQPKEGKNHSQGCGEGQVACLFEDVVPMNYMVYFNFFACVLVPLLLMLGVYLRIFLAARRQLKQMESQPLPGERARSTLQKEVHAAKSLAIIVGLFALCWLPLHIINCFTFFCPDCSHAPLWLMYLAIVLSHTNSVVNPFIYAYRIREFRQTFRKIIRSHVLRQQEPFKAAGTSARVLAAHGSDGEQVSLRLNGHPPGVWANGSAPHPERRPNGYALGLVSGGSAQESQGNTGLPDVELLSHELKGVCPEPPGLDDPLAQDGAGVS

In the case of `CCCn1c(=O)c2[nH]c(-c3ccc(OC(C)(C)C(=O)N4CCN(c5ccccc5)CC4)cc3)cc2n(CCC)c1=O`, in the test filed under Homo sapiens, the Ratio was 10.7. In addition, the Activity result (in test [1]; on Adenosine receptor A2a [5]) was “Dose-dependent effect” each time. The figures for the inhibition constant (Ki) on Adenosine receptor A2b and at Adenosine receptor A2a [3] were 24.5 nM and 263 nM, respectively. The Kb on Adenosine receptor A2a [2] was 398 nM. Also, the pA2 in [4] is recorded as 7.5.
In the case of `CCCn1c(=O)c2[nH]c(-c3ccc(OCC(=O)N4CCN(C(c5ccccc5)c5ccccc5)CC4)cc3)cc2n(CCC)c1=O`, the Ratio in the test listed under Homo sapiens was 30.9. The values for the Ki on Adenosine receptor A2b and on Adenosine receptor A2a [3] were 51.3 nM and 1580 nM, respectively.
As to `Cn1c(=O)c2[nH]c(-c3ccc(OCC(=O)N4CCN(c5ccc(F)cc5)CC4)cc3)cc2n(C)c1=O`, the Ratio in the test listed under Homo sapiens amounted to 33.8. The values for the Ki at Adenosine receptor A2b and on Adenosine receptor A2a [3] were 9.55 nM and 324 nM, respectively.
Consider `CCCn1c(=O)c2[nH]c(-c3ccc(OCC(=O)N4CCc5ccccc5C4)cc3)cc2n(CCC)c1=O`, for which the Ratio in the test filed under Homo sapiens amounted to 40.7. The Ki is 2.29 nM on Adenosine receptor A2b and 93.3 nM on Adenosine receptor A2a [3].
Consider `Cn1c(=O)c2[nH]c(-c3ccc(OCC(=O)N4CCN(c5ccc(Br)cc5)CC4)cc3)cc2n(C)c1=O`, for which, in the test filed under Homo sapiens, the Ratio was 33.1. For the same compound, the Ki at Adenosine receptor A2b was 3.47 nM; on Adenosine receptor A2a [3], 115 nM.
Regarding `CCCn1c(=O)c2[nH]c(-c3ccc(OCC(=O)N4CCN(c5nc6ccc(Cl)cc6s5)CC4)cc3)cc2n(CCC)c1=O`, the Ratio in the test listed under Homo sapiens stood at 77.6. The Ki on Adenosine receptor A2b was 10.5 nM; at Adenosine receptor A2a [3], 813 nM.
`COc1cc(OCC(=O)N2CCN(c3ccccc3)CC2)ccc1-c1cc2c([nH]1)c(=O)n(C)c(=O)n2C` registered an Activity in [6] of 9%. Also, the Ratio in the test listed under Homo sapiens came to 219. Further, the Ki at Adenosine receptor A1 was 537 nM; at Adenosine receptor A2b, 32.4 nM; at Adenosine receptor A2a [3], 7080 nM.
In the case of `CCCn1c(=O)c2[nH]c(-c3ccc(OCC(=O)N4CCC(c5ccccc5)(c5ccccc5)CC4)cc3)cc2n(CCC)c1=O`, the Ratio in the test filed under Homo sapiens was 40.7. The inhibition constant (Ki) at Adenosine receptor A2b is 21.4 nM; at Adenosine receptor A2a [3], 1050 nM.
In the same order, the values of `COc1ccc(N2CCN(C(=O)COc3ccc(-c4cc5c([nH]4)c(=O)n(C)c(=O)n5C)cc3)CC2)cc1` are 12.9, 13.2 nM and 170 nM.
Take `COc1ccccc1N1CCN(C(=O)COc2ccc(-c3cc4c([nH]3)c(=O)n(C)c(=O)n4C)cc2)CC1`: the Ratio in the test listed under Homo sapiens stood at 45.7. Also, the Ki at Adenosine receptor A2b is 51.3 nM; on Adenosine receptor A2a [3], 2340 nM.
In the same order, the values of `CCCn1c(=O)n(C)c(=O)c2[nH]c(-c3ccc(OCC(=O)N4CCC(c5ccccc5OC)CC4)cc3)cc21` are 66.1, 6.17 nM and 407 nM.
In the same order, the values of `CCCn1c(=O)n(C)c(=O)c2[nH]c(-c3ccc(OCC(=O)N4CCN(c5nc6ccc(Cl)cc6s5)CC4)cc3)cc21` are 106, 5.75 nM and 631 nM.
In the same order, the values of `CCCn1c(=O)n(C)c(=O)c2[nH]c(-c3ccc(OCC(=O)N4CCN(c5c(Cl)cncc5Cl)CC4)cc3)cc21` are 151, 4.27 nM and 646 nM.
With `Cn1c(=O)c2[nH]c(-c3ccc(OCC(=O)N4CCC(O)(c5ccc(Cl)cc5)CC4)cc3)cc2n(C)c1=O`, in the test filed under Homo sapiens, the Ratio was 112. Also, the Ki is 2.88 nM on Adenosine receptor A2b and 324 nM at Adenosine receptor A2a [3].
In the same order, the values of `Cn1c(=O)c2[nH]c(-c3ccc(OCC(=O)N4CCC(C(=O)c5ccc(F)cc5)CC4)cc3)cc2n(C)c1=O` are 26.9, 11.2 nM and 302 nM.
